# Experimental data from ChEMBL document CHEMBL3044723, “Phytotoxins from the leaves of Ruta graveolens” (2004).
# Calls of active or inactive are those of the source. The rule behind the calls is not given here.
# Assays:
# Lactuca sativa [1] = experiment: Phytotoxicity against Lactuca sativa cv. Burpee's Iceberg (lettuce) assessed as reduction in chlorophyll content at 100 uM after 7 days by spectrophotometry; format: functional, organism-based
# How it was run: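 Seeds grown in 24-well plates in water with 3% acetone, at 26 °C under continuous light (173 µmol s⁻¹ m⁻²) for 7 days. Cotyledons from three plants per well were weighed and extracted in 2 mL DMSO at 60 °C for 2 h, then diluted with 1 mL more DMSO. A645 and A663 were read and converted to total chlorophyll (20.2A645 + 8.02A663). Values were normalized to cotyledon weight.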
# Lactuca sativa [2] = experiment: Phytotoxicity against Lactuca sativa cv. Burpee's Iceberg (lettuce) assessed as unbranched root tips at 10 uM after 7 days by spectrophotometry relative to control; format: functional, organism-based
# Lactuca sativa [3] = experiment: Phytotoxicity against Lactuca sativa cv. Burpee's Iceberg (lettuce) assessed as blunt root tips at 10 uM after 7 days by spectrophotometry relative to control; format: functional, organism-based
# Lactuca sativa [4] = experiment: Phytotoxicity against Lactuca sativa cv. Burpee's Iceberg (lettuce) assessed as reduction in radical length at 10 uM after 7 days by spectrophotometry relative to control; format: functional; design: scale not given: the % may be the effect or the level left
# How it was run: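 Lettuce seeds were set in multiwell plates with test material supplied from acetone in DDI water (3% acetone final). Controls received acetone and water only. Plates were sealed and kept at 26 °C under continuous light at 173 µmol s⁻¹ m⁻² for 7 days. Root lengths, together with plant weight and chlorophyll content, were compared against untreated controls.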
# Lactuca sativa [5] = experiment: Phytotoxicity against Lactuca sativa cv. Burpee's Iceberg (lettuce) assessed as reduction in chlorophyll content compound treated at 100 uM in darkness after 7 days followed by exposure to white light by spectrophotometry; format: functional, organism-based
# How it was run: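 Seedlings were treated in wells with 1% acetone final and kept in foil-wrapped darkness at 26 °C for 7 days. They then received 5 min of white light (80 µmol s⁻¹ m⁻² PAR) and were returned to darkness for 1 h. Ten cotyledon pairs were weighed and extracted in DMSO in the dark. Chlorophyll was read at 645/663 nm and compared with the solvent control.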
# Allium cepa [6] = experiment: Phytotoxicity against Allium cepa (onion) assessed as accumulation of cells at metaphase in root tips at 33 uM measured on day 7 of compound treatment by microscopy; format: functional, organism-based
# How it was run: (§1)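 Ten surface-sterilized onion seeds were placed on filter paper in 6-cm dishes with 1 mL of water containing compound (final 0.05% acetone). Controls received water or acetone/water. Dishes were kept at 25 °C under a 16 h photoperiod at 173 µmol s⁻¹ m⁻². On day 7, root tips were fixed (HOAc/EtOH 1:3), hydrolyzed in 5 N HCl for 1 h, and Feulgen-stained with Schiff's reagent for 45 min. At least 1000 cells per slide were scored at 40×.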
# Allium cepa [7] = experiment: Phytotoxicity against Allium cepa (onion) assessed as inhibition of mitosis in root tips at 100 uM measured on day 7 of compound treatment by microscopy; format: functional, organism-based; how it was run: as §1
# Allium cepa [8] = experiment: Phytotoxicity against Allium cepa (onion) assessed as accumulation of cells at prophase in root tips at 33 uM measured on day 7 of compound treatment by microscopy; format: functional, organism-based; how it was run: as §1
# Agrostis stolonifera = experiment: Phytotoxicity against Agrostis stolonifera assessed as mortality at 333 uM after 12 days; format: functional, organism-based
# How it was run: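 Seeds (10 mg) per well of 24-well plates in 250 µL water containing 3% acetone as final concentration; solvent-only controls. Plates were sealed and incubated at 26 °C under continuous light at 173 µmol s⁻¹ m⁻². Concentrations tested were 10, 33, 100 and 333 µM. Phytotoxicity was scored visually against untreated controls.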
# Lemna aequinoctialis [9] = experiment: Phytotoxicity against Lemna paucicostata assessed as growth inhibition at 100 uM after 4 to 5 days; format: functional, organism-based
# How it was run: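 Hoagland medium at pH 5.5 was filter-sterilized in 6-well plates, with compound added in acetone or EtOH (1% final). Two three-frond colonies from 4- to 5-day-old stock cultures were placed per well. Total frond area was recorded by image analysis from day 0 to day 7.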
# Lemna aequinoctialis [10] = experiment: Phytotoxicity against Lemna paucicostata assessed as tissue degradation at 250 uM after 4 to 5 days; format: functional, organism-based
Compound,Activity (Lactuca sativa [1]),Activity (Lactuca sativa [2]),Activity (Lactuca sativa [3]),Activity (Lactuca sativa [4]),Activity (Lactuca sativa [5]),Activity (Allium cepa [6]),inhibition (Allium cepa [7]),Activity (Allium cepa [8]),Activity (Agrostis stolonifera),growth inhibition (GI) (Lemna aequinoctialis [9]),Activity (Lemna aequinoctialis [10])
COc1c2occc2cc2ccc(=O)oc12 [METHOXSALEN],Active,Active,Active,39%,inactive,Active,Active,Active,Active,,
COc1c2ccoc2cc2oc(=O)ccc12,,inactive,inactive,inactive,,,Active,,Active,,
Cn1c(-c2ccc3c(c2)OCO3)cc(=O)c2ccccc21,Active,,,,inactive,,Active,,Active,Active,Active
